Experimental data reported in ChEMBL document CHEMBL3414477, “Synthesis, biological investigation and molecular docking study of N-malonyl-1,2-dihydroisoquinoline derivatives as brain specific and shelf-stable MAO inhibitors” (Eur J Med Chem, 2015).

Tests used:
Bos taurus = species: Bos taurus; test: Selectivity index, ratio of IC50 for bovine brain mitochondria MAO-B to IC50 for bovine brain mitochondria MAO-A
Procedure, shortened: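 Bovine brain mitochondria (6 mg/mL suspension) in 0.25 M phosphate buffer, pH 7.4, were used with 0.1 mM clorgyline or L-deprenyl to isolate MAO-A or MAO-B. Compounds at five concentrations in propylene glycol were preincubated for 20 min, then 2.5 mM kynuramine was added for 60 min at 37 °C. The reaction was stopped with perchloric acid, made alkaline with NaOH and read fluorimetrically in duplicate. IC50 was reported, and SI = MAO-B IC50 / MAO-A IC50.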

[1] = target: T1, Amine oxidase [flavin-containing] A (Bos taurus, UniProt P21398); test: Inhibition of bovine brain mitochondria MAO-A by spectrofluorimetry
T1 sequence (P21398 whole entry): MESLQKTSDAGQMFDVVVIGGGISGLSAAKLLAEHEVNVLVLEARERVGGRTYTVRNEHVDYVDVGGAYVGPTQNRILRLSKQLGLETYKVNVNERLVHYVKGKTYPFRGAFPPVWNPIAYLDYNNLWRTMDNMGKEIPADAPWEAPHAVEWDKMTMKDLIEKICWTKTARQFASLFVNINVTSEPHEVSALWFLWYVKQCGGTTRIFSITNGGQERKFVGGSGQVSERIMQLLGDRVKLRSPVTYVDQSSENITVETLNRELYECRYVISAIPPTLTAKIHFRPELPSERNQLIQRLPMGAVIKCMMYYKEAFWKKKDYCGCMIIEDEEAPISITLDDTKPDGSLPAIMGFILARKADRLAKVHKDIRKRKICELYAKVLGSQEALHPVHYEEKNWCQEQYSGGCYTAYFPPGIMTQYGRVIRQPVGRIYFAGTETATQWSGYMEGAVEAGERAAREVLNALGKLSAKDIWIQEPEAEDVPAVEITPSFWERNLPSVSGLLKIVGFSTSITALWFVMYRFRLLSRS

[2] = target: T2, Amine oxidase [flavin-containing] B (Bos taurus, UniProt P56560); test: Inhibition of bovine brain mitochondria MAO-B by spectrofluorimetry
T2 sequence (P56560 whole entry): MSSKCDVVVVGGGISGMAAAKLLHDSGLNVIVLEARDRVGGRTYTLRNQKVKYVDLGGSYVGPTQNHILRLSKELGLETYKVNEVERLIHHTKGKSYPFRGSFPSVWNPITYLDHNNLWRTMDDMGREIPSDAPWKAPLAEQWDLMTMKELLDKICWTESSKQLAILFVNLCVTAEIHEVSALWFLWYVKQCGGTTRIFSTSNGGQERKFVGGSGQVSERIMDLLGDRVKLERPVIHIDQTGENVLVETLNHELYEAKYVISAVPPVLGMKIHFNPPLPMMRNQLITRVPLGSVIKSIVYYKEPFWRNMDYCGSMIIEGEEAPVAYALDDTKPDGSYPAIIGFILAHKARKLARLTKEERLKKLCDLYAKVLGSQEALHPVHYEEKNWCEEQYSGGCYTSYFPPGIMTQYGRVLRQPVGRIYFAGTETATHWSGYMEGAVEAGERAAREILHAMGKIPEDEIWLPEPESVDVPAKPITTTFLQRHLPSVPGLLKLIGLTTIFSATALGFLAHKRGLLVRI

[3] = Chemical stability of the compound in 10% methanolic silver nitrate assessed as apparent pseudo first order rate constant of disappearance by reverse-phase HPLC analysis; format: physicochemical
Procedure, shortened: (§1)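 Reagents were 10% methanolic silver nitrate or 30% aqueous hydrogen peroxide. The compound and its metabolites were measured by a validated reverse-phase HPLC method. Pseudo first order disappearance was fitted by linear regression of ln peak area against time, and t1/2 was derived from the rate constant.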

[4] = Chemical stability of the compound in 30% aqueous hydrogen peroxide assessed as apparent pseudo first order rate constant of disappearance by reverse-phase HPLC analysis; format: physicochemical; conditions: buffer; procedure, shortened: as §1
[5] = Chemical stability of the compound in 10% methanolic silver nitrate assessed as half life by reverse-phase HPLC analysis; format: physicochemical; procedure, shortened: as §1
[6] = Chemical stability of the compound in 30% aqueous hydrogen peroxide assessed as half life by reverse-phase HPLC analysis; format: physicochemical; procedure, shortened: as §1
[7] = Shelf-life stability of the compound in phosphate buffer at pH 7.4 assessed as apparent pseudo first order rate constant of disappearance by reverse-phase HPLC analysis; format: physicochemical
Procedure, shortened: (§2)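 1 mL of freshly prepared 2 × 10^-4 M methanolic solution (stock) was added to 5 mL of 0.2 M phosphate buffer, pH 5.8 or 7.4, at about 37 °C. Tubes were kept in the dark for 3 days and sampled at 5, 180, 1880 and 2440 min for reverse-phase HPLC. The rate constant came from linear regression of ln peak area against time, and t1/2 was derived from it.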

[8] = Shelf-life stability of the compound in phosphate buffer at pH 5.8 assessed as apparent pseudo first order rate constant of disappearance by reverse-phase HPLC analysis; format: physicochemical; procedure, shortened: as §2
[9] = Shelf-life stability of the compound in phosphate buffer at pH 7.4 assessed as half life by reverse-phase HPLC analysis; format: physicochemical; procedure, shortened: as §2
[10] = Shelf-life stability of the compound in phosphate buffer at pH 5.8 assessed as half life by reverse-phase HPLC analysis; format: physicochemical; procedure, shortened: as §2
Plasma = test: Stability of the compound in 80% mouse plasma assessed as apparent pseudo first order rate constant of disappearance by reverse-phase HPLC analysis; format: ADME, cell-free
Procedure, shortened: (§3)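 Heparinized mouse blood was spun at 4000 rpm for 20 min, and the plasma was diluted to 80% with 0.2 M phosphate buffer, pH 7.4, then prewarmed at 37 °C. Methanolic compound solution (2 × 10^-4 M stock) was added and the mix held at 37 °C. Samples were taken at 5–240 min, quenched in ice-cold methanol, frozen, centrifuged and run on HPLC. Rate came from ln peak area versus time (n = 5), and t1/2 was derived.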

Brain [11] = test: Stability of the compound in 20% rabbit brain homogenate assessed as apparent pseudo first order rate constant of disappearance by reverse-phase HPLC analysis; format: ADME, tissue-based, Oryctolagus cuniculus
Procedure, shortened: (§4)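 Rabbit brains were homogenized in 4 volumes of ice-cold isotonic 0.2 M phosphate buffer, pH 7.4, giving a 20% homogenate that was equilibrated at 37 °C. Methanolic compound solution (2 × 10^-4 M stock) was added and the mix held at 37 °C. Samples were taken at 5, 60, 120, 180 and 240 min, quenched in ice-cold methanol, frozen, centrifuged and run on HPLC. The pseudo first order rate came from ln peak area versus time (n = 5), and t1/2 was derived.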

[12] = Stability of the compound in 80% mouse plasma assessed as half life by reverse-phase HPLC analysis; format: ADME, cell-free; procedure, shortened: as §3
[13] = Stability of the compound in 20% rabbit brain homogenate assessed as half life by reverse-phase HPLC analysis; format: ADME, tissue-based, Oryctolagus cuniculus; procedure, shortened: as §4
Blood = test: Drug metabolism in Sprague-Dawley rat blood assessed as 2-(isoquinolinium-2-yl)-3-oxo-3-(phenethylamino)propanoate measured during first 15 mins at 20 mg/kg, iv; format: ADME, organism-based; design: dose 20 mg/kg, route intravenous; conditions: in vivo, 0.25 h
Procedure, shortened: (§5)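 Female Sprague Dawley rats (65–70 g, 3 per group) were anesthetized with urethane and given 20 mg/kg in DMSO (25 mg/mL) via the external jugular vein. At 5, 15, 30, 45, 60 and 75 min, eyeball blood was taken into acetonitrile. Brains were removed, washed, homogenized in water plus 5% DMSO/acetonitrile and centrifuged at 4000 rpm for 10 min. Supernatants were analysed by HPLC, with DMSO-injected controls.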

Brain [14] = test: Drug metabolism in Sprague-Dawley rat brain assessed as 2-(isoquinolinium-2-yl)-3-oxo-3-(phenethylamino)propanoate at 20 mg/kg, iv; format: ADME, organism-based; design: dose 20 mg/kg, route intravenous; conditions: in vivo; procedure, shortened: as §5
Brain [15] = test: Drug metabolism in Sprague-Dawley rat brain assessed as 2-(isoquinolin-2(1H)-yl)-3-oxo-3-(phenethylamino)propanoate at 20 mg/kg, iv; format: ADME, organism-based; design: dose 20 mg/kg, route intravenous; conditions: in vivo; procedure, shortened: as §5
Brain [16] = test: Drug distribution in Sprague-Dawley rat brain measured per gram at 20 mg/kg, iv; format: ADME, organism-based; design: dose 20 mg/kg, route intravenous; conditions: in vivo; procedure, shortened: as §5

CCOC(=O)C(C(=O)N/N=C/c1ccc([N+](=O)[O-])cc1)[n+]1ccc2ccccc2c1 (stereo unspecified)
Selectivity Index (Bos taurus): 1.94e+06 | IC50 [1]: 0.0038 µM | IC50 [2]: 7400 µM

N/N=C/c1ccc(Cl)cc1
Selectivity Index (Bos taurus): 1.89e+06 | IC50 [1]: 0.0039 µM | IC50 [2]: 7400 µM

CCOC(=O)C(C(=O)N/N=C/c1ccc(Cl)cc1)[n+]1ccc2ccccc2c1 (stereo unspecified)
Selectivity Index (Bos taurus): 5400 | IC50 [1]: 0.066 µM | IC50 [2]: 360 µM

CCOC(=O)C(C(=O)NCCc1ccccc1)[n+]1ccc2ccccc2c1 (stereo unspecified)
Selectivity Index (Bos taurus): 12400 | IC50 [1]: 0.0062 µM | IC50 [2]: 77 µM

N/N=C/c1ccc([N+](=O)[O-])cc1
Selectivity Index (Bos taurus): 9500 | IC50 [1]: 0.049 µM | IC50 [2]: 380 µM

CCOC(=O)C(C(=O)NCCc1ccccc1)N1C=Cc2ccccc2C1 (stereo unspecified)
K [3]: 0.0217 min⁻¹ | K [4]: 0.0181 min⁻¹ | half-life [5]: 0.532 h | half-life [6]: 0.637 h | K [7]: 0.00114 min⁻¹ | K [8]: 0.000561 min⁻¹ | half-life [9]: 10.1 h | half-life [10]: 20.6 h | K (Plasma): 6.81 ×10⁻³ /min | K (Brain [11]): 3.82 ×10⁻³ /min | half-life [12]: 1.7 h | half-life [13]: 3.02 h | Drug metabolism (Blood): metabolite_detected | Drug metabolism (Brain [14]): metabolite_detected | Drug metabolism (Brain [15]): metabolite_detected | Drug uptake (Brain [16]): 145.1 µg/g
